Here are results for 3 molecules from article PMC4102938 (British Journal of Cancer, 2014).

Series [1] concerns H1975 cells stably carrying scramble vector. The series is described as follows: MTT growth assay, scrambled shRNA control cells. It is filed as cell-based, human. The method in brief: (§1)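 H1975 cells stably carrying a CRM1-targeting or scrambled shRNA were used, made by pLKO.1 lentiviral infection with polybrene for 16 h and puromycin selection for 3 days starting 2 days post-infection. Cells were cultured 72 h across a cisplatin series up to 10 μg ml−1. Growth was measured by MTT and IC50 derived. Data are three experiments in triplicate, mean±s.d.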

In series [2] the test system is H1975 cells stably containing shCRM1. The series is described as follows: MTT growth assay, CRM1-knockdown cells. The format is cell-based, human. As to conditions: H1975 shCRM1, cisplatin 72 h. The method in brief:
as §1
On the technique in general: Tetrazolium dyes change colour on reduction, which living cells bring about.

The subject of series [3] is CRM1. Conditions: 24 h of incubation; ref Sun et al (2013); cited from earlier work.
A further series has as its system 11 NSCLC cell lines. The series is described as follows: MTT proliferation assay, 72 h, whole panel. Conditions: Homo sapiens, read-out: calculated IC50 values, range. It is filed as cell-based. The gist of the method: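 Eleven NSCLC lines (STR-verified) were grown in RPMI 1640 with 10% FBS and penicillin/streptomycin at 37 °C, 5% CO2. Cells were plated at 3 × 10^3 per well and exposed for 72 h to test compound at 0, 0.1, 1, 10, 100 or 1000 nM. Viability was read by MTT absorbance at 570 nm, and IC50 was taken from fitted dose-response curves.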

For series [4], the system named is H1975 cells stably carrying shp73. The series is described as follows: MTT growth assay, p73-knockdown cells. Conditions: Homo sapiens, NCI-H1975, 72 h. The format is cell-based. The gist of the method: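 H1975 cells stably carrying a p73-targeting or scrambled shRNA were used, made by pLKO.1 lentiviral infection with polybrene for 16 h and puromycin selection for 3 days beginning 2 days after infection. Cells were cultured 3 days with test compound at 0, 1, 3, 10, 30, 100, 320 or 1000 nM. Growth was measured by MTT and IC50 derived. Data are three experiments in triplicate, mean±s.d.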

In series [5] the test system is PC14 cells, scramble vector control. In words: MTT growth assay, transient scramble control. Conditions: Homo sapiens, PC-14. The format is cell-based.
The subject of the next series is PC14 cells, shp73. The series is described as follows: MTT growth assay, transient p73 silencing. The format is cell-based. As to conditions: Homo sapiens, PC-14.
Series [6] deals with six NSCLC cell lines (A549, H460, H1975, PC14, H1299, and H23). In words: Cell cycle analysis by propidium iodide flow cytometry, six lines. As to conditions: range over six NSCLC cell lines, 1 μM, 24 h. The format is cell-based, human. The method in brief: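 A549, H460, H1975, PC14, H1299 and H23 were seeded at 50% confluency, left overnight, then exposed for 24 h to test compound (1 μM) or diluent control. DNA content was stained with propidium iodide, and cell-cycle phase distribution was determined by flow cytometry.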
In general terms: A flow cytometer gives signals particle by particle.

The subject of another series is six NSCLC cell lines. The series is described as follows: Apoptosis, annexin V/propidium iodide flow cytometry, six lines. The format is cell-based, human. Conditions: range over six NSCLC cell lines, 24 h. The gist of the method: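 Cells seeded at 50% confluency, incubated overnight, then given fresh medium with diluent control or test compound (1, 10, 100, 1000 nM) for 24 h. Cells were PBS-washed, trypsinized, resuspended in annexin-binding buffer at 1 × 10^6 cells per ml, and stained with annexin V plus propidium iodide. Analysed by flow cytometry; read-out is the percent annexin V/PI co-positive cells.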

The test system of series [7] is CRM1. The series is described as follows: Immunoblot of CRM1 protein in treated cells. It is filed as cell-based, human. As to conditions: H1975 cell lysate, KPT-330 10–1000 nM, 24 h. The method in brief: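 H1975 cells were treated 24 h with test compound at 0, 10, 100 or 1000 nM. Whole-cell lysates were prepared with a mammalian lysis reagent, protein was measured by BCA, and samples were run on SDS-PAGE and blotted to PVDF. Membranes were blocked 1 h in TBS/5% milk/0.5% Tween 20, incubated with primary antibody overnight at 4 °C, then HRP secondary for 1 h at room temperature. Detection was by chemiluminescence, with β-actin as reference and densitometry of bands.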

For series [8], the system named is CRM1. In words: Quantitative RT-PCR of CRM1 mRNA in treated cells. It is filed as cell-based, human. Conditions: H1975, KPT-330 10–1000 nM, 24 h. The method in brief:
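H1975 cells were exposed for 24 h to test compound at 0, 10, 100 or 1000 nM. CRM1 mRNA was quantified by quantitative RT–PCR; experiments were done in triplicate and reported as mean±s.d.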

Series [9] deals with H1975 NSCLC xenografts. In words: H1975 NSCLC xenograft tumour growth. As to conditions: NOD/SCID mice, oral 10 mg kg^−1 thrice weekly for 4 weeks. The format is in vivo. The gist of the method:
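Seven-week-old male NOD/SCID mice were injected subcutaneously in both flanks with H1975 cells (1.0 × 10^7) in matrigel. Mice were randomised into two groups of five and dosed orally three times weekly for 4 weeks with vehicle (0.6% w/v aqueous Pluronic F-68) or test compound (10 mg kg−1), with Nutri-Cal given during therapy. Calipers were used three times weekly; volume = width² × length/2. Tumour weights were taken after 28 days.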

Series [10] relates to H1975 NSCLC xenografts. In words: Immunohistochemistry of xenograft tumours. Conditions: end of treatment, 10 mg kg^−1 thrice weekly × 4 weeks. It is filed as in vivo, NOD/SCID mice. The gist of the method:
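At the end of the 28-day oral dosing, H1975 xenograft tumours were formalin-fixed, paraffin-embedded and cut at 5.0 μm. Peroxidase was quenched with 3% H2O2, sections blocked 1 h at room temperature in PBS with 3% normal serum, then probed overnight at 4 °C for Ki-67 or TUNEL. Detection used biotinylated secondary (1:200) plus avidin–biotin peroxidase. Three random ×200 fields were scored, counting 100 cells in triplicate; positives are given as % of total cells.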

Series [11] is described as follows: Body weight of treated mice. As to conditions: NOD/SCID mice, oral 10 mg kg^−1 thrice weekly for 4 weeks. The format is in vivo.
Series [12] in a line: Peripheral blood analysis after 28-day treatment. The format is in vivo, NOD/SCID mice. The method in brief:
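H1975-xenografted male NOD/SCID mice (five per group) were given vehicle (0.6% w/v aqueous Pluronic F-68) or test compound orally, 10 mg kg−1 three times weekly for 4 weeks. After the 28-day treatment, peripheral blood was analysed for white cells, neutrophils, platelets and haematocrit, and serum for albumin, alkaline phosphatase, ALT and creatinine.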

SMILES strings stand for the structures.

In general, IC50 refers to the midpoint of a concentration-inhibition curve. In the case of `N.N.[Cl][Pt][Cl]` [cisplatin, reference compound], the IC50 in series [1] (H1975 scramble, cisplatin 72 h, MTT) was found to be 8.1 µg/mL; in series [2], 1.62 µg/mL.

As to `CCC(=C/[C@H](C)C/C=C/C(C)=C/[C@@H](C)C(=O)[C@@H](C)[C@H](O)[C@@H](C)C/C(C)=C/C(=O)O)/C=C/[C@@H]1OC(=O)C=C[C@@H]1C` [LMB, Leptomycin B], the “reversibility of binding to CRM1” value in the series with CRM1 [3] is given as “not reversible”.

`O=C(/C=C\n1cnc(-c2cc(C(F)(F)F)cc(C(F)(F)F)c2)n1)NNc1cnccn1` [KPT-330]: the 50% inhibitory concentration (IC50) in the series with 11 NSCLC cell lines was 0.025 to 0.995 µM. This molecule showed an IC50 in [1] (Homo sapiens, NCI-H1975, 72 h) of 0.098 µM. Moreover, the IC50 in series [4] is > 1 µM. Inhibition in series [5] was half-maximal at 0.197 µM (IC50). In the series on PC14 cells, shp73, this molecule came in with an IC50 of 0.318 µM. For the same molecule, in series [6], the “G1 cell cycle, range” value is reported as 56–82%; the “G2/M phase, range” value is recorded as 2–20%; the “S phase, range” value is reported as 8–20%. The “range of apoptosis induced (annexin V/propidium iodide co-positive cells)” value in the series with six NSCLC cell lines was 22–54%. Also, in the series on CRM1 [7], the “protein levels of CRM1 (western blot)” value is “dose-dependent decrease”. Further, the “CRM1 mRNA levels” value in the series on CRM1 [8] is listed as “no significant change”. For the same molecule, the “tumour growth compared with vehicle-treated controls” value with H1975 NSCLC xenografts [9] is recorded as “mark inhibition”. Besides, in the series on H1975 NSCLC xenografts [10], the “Ki-67-positive cells in tumour tissue” value is “decreased” and the “percent of TUNEL-positive cells in tumour tissue” value is “increased”. Moreover, in series [11], the “effect on body weight compared with the vehicle group” value is reported as “did not have a significant effect” and the “mean relative body weight compared with mean starting weight” value worked out at 105%. The Neut in series [12] (NOD/SCID mice, 10 mg kg^−1 thrice weekly × 4 weeks, mean±s.d., range 0.15–7.9) is 1.26±0.5 × 1000 per μl. This molecule also had a CREAT in [12] (NOD/SCID mice, 10 mg kg^−1 thrice weekly × 4 weeks, mean±s.d., range 0.2–0.9) of 0.062 ± 0.01 mg/dL. Moreover, the WBC in series [12] (NOD/SCID mice, 10 mg kg^−1 thrice weekly × 4 weeks, mean±s.d., range 2.9–20.9) was 4.0±0.3 × 1000 per μl. This molecule gave an ALT in series [12] (NOD/SCID mice, 10 mg kg^−1 thrice weekly × 4 weeks, mean±s.d., range 17–77) of 46.2±10.2 U l^−1. In [12] (NOD/SCID mice, 10 mg kg^−1 thrice weekly × 4 weeks, mean±s.d., range 25–30), the Alb is 36.5 ± 0.6 g/L. The molecule further came in with an HCT in series [12] (NOD/SCID mice, 10 mg kg^−1 thrice weekly × 4 weeks, mean±s.d., range 34–53) of 46.2±7.5%. The molecule also had an ALP in [12] (NOD/SCID mice, 10 mg kg^−1 thrice weekly × 4 weeks, mean±s.d., range 35–96) of 96±18 U l^−1. The PLT in series [12] (NOD/SCID mice, 10 mg kg^−1 thrice weekly × 4 weeks, mean±s.d., range 685–1436) was 786±180 × 1000 per μl. Moreover, in [12] (peripheral blood after the 28-day treatment), the “total white blood cells, neutrophils, platelet counts, haematocrit, serum albumin, alkaline phosphatase, ALT and creatinine compared with vehicle group” value is reported as “no significant alterations”.
